Reference: ChEMBL document CHEMBL1128498, “Synthesis and antitumor activity of various 6-demethylmitomycins and 6-demethyl-6-halomitomycins” (1995)

Legend:
[1] = organism: Mus musculus; test: T/C value was measured as tumor volume in the treated versus control mice.; format: functional
Procedure, shortened: (§1)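 Sarcoma 180 cells inoculated sc into the axillary region of ddY mice on day 0; compound given iv on day 1. Tumor volume compared treated versus control (T/C). ED50 is the dose giving 50% inhibition of tumor growth, from the dose-response curve. Optimal dose also recorded.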

[2] = Optimal dose was measured against sarcoma 180 cell in mice; format: functional, Mus musculus; procedure, shortened: as §1
[3] = organism: Mus musculus; test: 50% inhibition of solid tumor growth (Sarcoma 180 cells) in mice; format: functional; procedure, shortened: as §1
[4] = test system: HeLa; test: Inhibition of HeLa S3 cell growth relative to mitomycin C action (ratio of IC50 values); format: functional, Homo sapiens
Procedure, shortened: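 HeLa S3 cells plated on day 0 and exposed to drug for 1 h on day 1. IC50 is the concentration giving 50% growth inhibition, taken from the concentration-response curve. Reported as IC50 of test compound divided by IC50 of mitomycin C.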

SMILES | T/C [1] | OD [2] [mg/kg] | ED50 [3] [mg/kg] | IC50 ratio [4]
COC1=CC(=O)C2=C(C1=O)[C@@H](COC(N)=O)[C@@]1(OC)[C@@H]3[C@H](CN21)N3C (stereo not given in full) | 0.36 | 10 | 7.1 | 0.29
COC1=CC(=O)C2=C(C1=O)[C@H](COC(N)=O)[C@@]1(O)[C@@H]3[C@H](CN21)N3C (stereo not given in full) | 0.31 | 20 | 11 | 16
COC1=C(Br)C(=O)C2=C(C1=O)[C@@H](COC(N)=O)[C@@]1(OC)[C@H]3N[C@H]3CN21 | 0.47 | 14 | 8.4 | 1.9
CN1[C@H]2[C@@H]1CN1C3=C(C(=O)C(N)=C(Br)C3=O)[C@H](COC(N)=O)[C@@]21O (stereo not given in full) | 0.55 | 30 | – | >35
CC1=C(N)C(=O)C2=C(C1=O)N1C[C@H]3[C@H](N3C)[C@]1(O)[C@H]2COC(N)=O (stereo not given in full) | 0.59 | 100 | – | >20
CN1[C@H]2[C@@H]1CN1C3=C(C(=O)C(N)=CC3=O)[C@H](COC(N)=O)[C@@]21O (stereo not given in full) | 0.26 | 100 | 33 | >71
CO[C@@]12[C@H](COC(N)=O)C3=C(C(=O)C=C(N)C3=O)N1C[C@@H]1N[C@@H]12 | 0.25 | 5 | 2.6 | 3.2
COC1=CC(=O)C2=C(C1=O)[C@@H](COC(N)=O)[C@@]1(OC)[C@H]3N[C@H]3CN21 | 0.45 | 2 | 1.6 | 0.3
CN1[C@H]2[C@@H]1CN1C3=C(C(=O)C(N)=C(Cl)C3=O)[C@H](COC(N)=O)[C@@]21O (stereo not given in full) | 0.43 | 20 | 17 | >20
COC1=C(Br)C(=O)C2=C(C1=O)[C@@H](COC(N)=O)[C@@]1(OC)[C@@H]3[C@H](CN21)N3C (stereo not given in full) | 0.97 | 14 | – | >4.8
CO[C@@]12[C@H](COC(N)=O)C3=C(C(=O)C(Cl)=C(N)C3=O)N1C[C@@H]1N[C@@H]12 | 0.14 | 2.7 | 1.4 | 0.37
COC1=C(Br)C(=O)C2=C(C1=O)[C@H](COC(N)=O)[C@@]1(O)[C@@H]3[C@H](CN21)N3C (stereo not given in full) | 0.44 | 30 | 22 | >3.7
CO[C@@]12[C@H](COC(N)=O)C3=C(C(=O)C(Cl)=C(N)C3=O)N1C[C@H]1[C@@H]2N1C (stereo not given in full) | 0.11 | 4 | 2.3 | 0.76
CO[C@@]12[C@H](COC(N)=O)C3=C(C(=O)C(Br)=C(N)C3=O)N1C[C@H]1[C@@H]2N1C (stereo not given in full) | 0.63 | 4 | – | 1.9
CO[C@@]12[C@H](COC(N)=O)C3=C(C(=O)C=C(N)C3=O)N1C[C@H]1[C@@H]2N1C (stereo not given in full) | 0.08 | 20 | 8.4 | 16
COC1=C(Cl)C(=O)C2=C(C1=O)[C@H](COC(N)=O)[C@@]1(O)[C@@H]3[C@H](CN21)N3C (stereo not given in full) | 0.62 | 20 | – | 11
COC1=C(Cl)C(=O)C2=C(C1=O)[C@@H](COC(N)=O)[C@@]1(OC)[C@H]3N[C@H]3CN21 | – | – | – | 2.5
COC1=C(C)C(=O)C2=C(C1=O)[C@@H](COC(N)=O)[C@@]1(OC)[C@H]3N[C@H]3CN21 [MITOMYCIN A] | 0.2 | 1.8 | 1.3 | 0.0035
COC1=C(C)C(=O)C2=C(C1=O)[C@H](COC(N)=O)[C@@]1(O)[C@@H]3[C@H](CN21)N3C (stereo not given in full) [MITOMYCIN B] | 0.37 | 4 | 2.8 | 0.29
CO[C@@]12[C@H](COC(N)=O)C3=C(C(=O)C(C)=C(N)C3=O)N1C[C@@H]1N[C@@H]12 [MITOMYCIN] | 0.27 | 3.1 | 1.6 | 0.49
COC1=C(C)C(=O)C2=C(C1=O)[C@@H](COC(N)=O)[C@@]1(OC)[C@@H]3[C@H](CN21)N3C (stereo not given in full) [N-METHYL-MITOMYCIN A] | 0.32 | 8 | 6.5 | <0.031
CO[C@@]12[C@H](COC(N)=O)C3=C(C(=O)C(C)=C(N)C3=O)N1C[C@H]1[C@@H]2N1C (stereo not given in full) [PORFIROMYCIN] | 0.23 | 40 | 16 | 9.5
